Laboratory results reported in ChEMBL document CHEMBL3792386, “Design, Synthesis, and Biological Evaluation of Novel Selenium (Se-NSAID) Molecules as Anticancer Agents” (J Med Chem, 2016).
Calls of active or inactive are those of the source. The rule behind the calls is not given here.

What was measured:
HCT-116 [1] = assay: Cytotoxicity against human HCT116 cells assessed as reduction in cell viability after 48 hrs MTT assay; assay type: functional, cell-based
How it was run: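 Cells (HCT116, nHDF in serum-free fibroblast medium with growth kit, or MEFs) exposed to increasing compound concentrations for 48 h at 37 °C. Viability read by MTT: 3000 cells/well, triplicate, MTT 3 h before end, formazan in DMSO, absorbance 570/630 nm. Mean ± SD.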

HT-29 [2] = assay: Antiproliferative activity against human HT-29 cells assessed as reduction in cell viability after 72 hrs by MTT assay; assay type: functional, cell-based; details: HT-29, 72 h
How it was run: (§1)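 3000 cells/well incubated in triplicate with serial concentrations of compound for 24, 48 or 72 h at 37 °C. MTT (5.0 mg/mL solution) added 3 h before the end. Formazan dissolved in DMSO, absorbance read at 570 and 630 nm. Viability normalised to vehicle control. IC50 from non-linear regression (variable slope), mean ± SD of triplicates.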

MDA-MB-231 [3] = assay: Antiproliferative activity against human MDA-MB-231 cells assessed as reduction in cell viability after 24 hrs by MTT assay; assay type: functional, cell-based; details: MDA-MB-231, 24 h; how it was run: as §1
[4] = Antiproliferative activity against human PANC1 cells assessed as reduction in cell viability after 48 hrs by MTT assay; assay type: functional, cell-based; details: PANC-1, 48 h; how it was run: as §1
UACC-903 [5] = assay: Antiproliferative activity against human UACC-903 cells assessed as reduction in cell viability after 72 hrs by MTT assay; assay type: functional, cell-based; details: UACC-903, 72 h; how it was run: as §1
MDA-MB-231 [6] = assay: Antiproliferative activity against human MDA-MB-231 cells assessed as reduction in cell viability after 48 hrs by MTT assay; assay type: functional, cell-based; details: MDA-MB-231, 48 h; how it was run: as §1
[7] = Antiproliferative activity against human PANC1 cells assessed as reduction in cell viability after 72 hrs by MTT assay; assay type: functional, cell-based; details: PANC-1, 72 h; how it was run: as §1
UACC-903 [8] = assay: Antiproliferative activity against human UACC-903 cells assessed as reduction in cell viability after 24 hrs by MTT assay; assay type: functional, cell-based; details: UACC-903, 24 h; how it was run: as §1
HT-29 [9] = assay: Antiproliferative activity against human HT-29 cells assessed as reduction in cell viability after 48 hrs by MTT assay; assay type: functional, cell-based; details: HT-29, 48 h; how it was run: as §1
UACC-903 [10] = assay: Antiproliferative activity against human UACC-903 cells assessed as reduction in cell viability after 48 hrs by MTT assay; assay type: functional, cell-based; details: UACC-903, 48 h; how it was run: as §1
[11] = Antiproliferative activity against human PANC1 cells assessed as reduction in cell viability after 24 hrs by MTT assay; assay type: functional, cell-based; details: PANC-1, 24 h; how it was run: as §1
MDA-MB-231 [12] = assay: Antiproliferative activity against human MDA-MB-231 cells assessed as reduction in cell viability after 72 hrs by MTT assay; assay type: functional, cell-based; details: MDA-MB-231, 72 h; how it was run: as §1
HT-29 [13] = assay: Antiproliferative activity against human HT-29 cells assessed as reduction in cell viability after 24 hrs by MTT assay; assay type: functional, cell-based; details: HT-29, 24 h; how it was run: as §1
HCT-116 [14] = assay: Induction of cell death in human HCT116 cells at 1 mM after 24 hrs by ethidium bromide staining-based fluorescence microscopy; assay type: functional
How it was run: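 HCT116 cells were exposed for 24 h with a DMSO vehicle comparison, then trypsinized and stained with calcein-AM (live, esterase activity) and ethidium homodimer-1 (dead, lost membrane integrity). Fluorescence microscopy was done at 20X, and the percentage of dead cells was calculated as mean ±SD.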

Structure (SMILES) | Activity (HCT-116 [1]) | IC50 (HT-29 [2]) [µM] | IC50 (MDA-MB-231 [3]) [µM] | IC50 [4] [µM] | IC50 (UACC-903 [5]) [µM] | IC50 (MDA-MB-231 [6]) [µM] | IC50 [7] [µM] | IC50 (UACC-903 [8]) [µM] | IC50 (HT-29 [9]) [µM] | IC50 (UACC-903 [10]) [µM] | IC50 [11] [µM] | IC50 (MDA-MB-231 [12]) [µM] | IC50 (HT-29 [13]) [µM] | Activity (HCT-116 [14])
O=c1[nH]cc(F)c(=O)[nH]1 | Active | – | – | – | – | – | – | – | – | – | – | – | – | –
COc1ccc2cc([C@H](C)C(=O)NCC[Se]C#N)ccc2c1 | – | > 50 | > 50 | > 50 | > 50 | > 50 | > 50 | > 50 | > 50 | > 50 | > 50 | > 50 | > 50 | –
C[Se]CC(NC(=O)c1ccccc1OC(C)=O)C(=O)O (stereo not given) | – | > 50 | > 50 | 26.1 | > 50 | > 50 | 27.6 | > 50 | > 50 | > 50 | > 50 | > 50 | > 50 | –
CC(=O)Oc1ccccc1C(=O)[Se]CC[Se]C(=O)c1ccccc1OC(C)=O | – | 5.5 | 18.6 | 13.5 | 3 | 11 | 3.4 | 17.2 | 3.5 | 3.6 | 33.4 | 7.6 | 18.6 | –
CC(=O)Oc1ccccc1C(=O)OCC[Se]C#N | – | 20.2 | > 50 | 36.1 | 17.6 | 23.8 | 15.1 | 33.9 | 30.9 | 14.5 | 38.7 | 34.3 | 10.2 | –
CC(=O)Oc1ccccc1C(=O)NCCSC#N | – | > 50 | > 50 | 17.7 | > 50 | > 50 | 8.7 | > 50 | > 50 | > 50 | > 50 | > 50 | > 50 | –
CC(C)Cc1ccc(C(C)C(=O)O)cc1 (stereo not given) [IBUPROFEN] | – | > 50 | > 50 | > 50 | > 50 | > 50 | > 50 | > 50 | > 50 | > 50 | > 50 | > 50 | > 50 | –
CC(=O)Oc1ccccc1C(=O)O [ASPIRIN] | Active | > 50 | > 50 | > 50 | > 50 | > 50 | > 50 | > 50 | > 50 | > 50 | > 50 | > 50 | > 50 | inactive
COc1ccc2cc([C@H](C)C(=O)O)ccc2c1 [NAPROXEN] | – | > 50 | > 50 | > 50 | > 50 | > 50 | > 50 | > 50 | > 50 | > 50 | > 50 | > 50 | > 50 | –
CC(C)Cc1ccc(C(C)C(=O)NCC[Se]C#N)cc1 (stereo not given) | – | > 50 | > 50 | > 50 | > 50 | > 50 | > 50 | > 50 | > 50 | > 50 | > 50 | > 50 | > 50 | –
CC(=O)Oc1ccccc1C(=O)[Se]CCBr | – | 19.3 | 23.7 | > 50 | 10.2 | 18.7 | > 50 | 22.7 | 27.7 | 19.4 | 39.3 | 8.7 | 28.5 | –
CC(=O)Oc1ccccc1C(=O)[Se]CC[Se]C#N | – | 17.7 | > 50 | 18.9 | 12.7 | 34.2 | 9.6 | > 50 | 27.5 | 15.8 | > 50 | 18.6 | > 50 | –
